Results from PMC9477609 (Journal of Molecular Liquids, 2022).
In brackets after ≈: the same amount, converted by molar mass.

Tests used:
[1] = water solubility of neat and equilibrated powders; assay type: physicochemical; details: for water solubility: neat and solvent-equilibrated dry powders
[2] = system: MCF-7; details: read-out: cell proliferation inhibitor IC50; MCF-7 ref 5; cited from earlier work
[3] = system: parasitic proliferation; details: cited from earlier work
[4] = system: hepatitis C virus; details: cited from earlier work
[5] = apparent thermodynamic analysis: dissolution Gibbs free energy; assay type: physicochemical
Procedure, shortened: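 Excess solid was added to the pure solvent, vortexed and sonicated, then shaken for 24 h at 300 rpm at each temperature from 298.15 to 323.15 K. Samples were centrifuged for 20 min at 8000 rpm and 25 °C. Supernatant was diluted in MeOH/water 8:2 and read by absorbance at 330 nm against a 5–35 µg/mL calibration. Mole fraction solubility was the mean of triplicates. Dissolution thermodynamics came from Van't Hoff analysis.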

[6] = system: snails; details: cited from earlier work
[7] = in water, PBS (pH 7.4), SGF and SIF; no reference given; cited from earlier work
[8] = system: MDA-MB-231; details: human breast cancer cell lines (MDA-MB-231) ref 5; cited from earlier work
[9] = cited from earlier work

**Q.** With O=C(Nc1ccc([N+](=O)[O-])cc1Cl)c1cc(Cl)ccc1O [NCL-MeOH] as the molecule, how does the water solubility [1] read?
**A.** Its water solubility is 16.261 ± 0.082 µg/mL (≈ 49.7 µM).

**Q.** With O=C(Nc1ccc([N+](=O)[O-])cc1Cl)c1cc(Cl)ccc1O [niclosamide, N-(2′-chloro-4′-nitrophenyl)-5-chlorosalicylamide] as the molecule, how does the IC50 [2] read?
**A.** Its IC50 is 1060 nM.

**Q.** And the “parasitic proliferation inhibitor MIC50” value [3]?
**A.** The value was 200–250 nM/L.

**Q.** And the solubility ([1]; water)?
**A.** Its solubility is 20.76 ± 0.099 µg/mL (≈ 63.5 µM).

**Q.** And the “hepatitis C virus replication inhibitor” value [4]?
**A.** Its value is 0.16 µM/L.

**Q.** What about the “ΔdisG, dissolution Gibbs free energy” value ([5]; 1-butanol, 298.15 K) of the same molecule?
**A.** The value was -0.48423 kcal/mol.

**Q.** And the “ΔdisG, dissolution Gibbs free energy” value ([5]; 1-butanol, 303.15 K)?
**A.** The value was -0.48341 kcal/mol.

**Q.** And the “ΔdisG, dissolution Gibbs free energy” value ([5]; 1-butanol, 308.15 K)?
**A.** Its value is -0.48255 kcal/mol.

**Q.** And the “ΔdisG, dissolution Gibbs free energy” value ([5]; 1-butanol, 313.15 K)?
**A.** The value was -0.48176 kcal/mol.

**Q.** What about the “ΔdisG, dissolution Gibbs free energy” value ([5]; 1-butanol, 318.15 K) of the same molecule?
**A.** Its value is -0.48088 kcal/mol.

**Q.** What about the “ΔdisG, dissolution Gibbs free energy” value ([5]; 1-butanol, 323.15 K) of the same molecule?
**A.** Its value is -0.48009 kcal/mol.

**Q.** And the “ΔdisG, dissolution Gibbs free energy” value ([5]; 2-propanol, 298.15 K)?
**A.** Its value is -0.09434 kcal/mol.

**Q.** What about the “ΔdisG, dissolution Gibbs free energy” value ([5]; 2-propanol, 303.15 K) of the same molecule?
**A.** The value was -0.09015 kcal/mol.

**Q.** What about the “ΔdisG, dissolution Gibbs free energy” value ([5]; 2-propanol, 308.15 K) of the same molecule?
**A.** The value was -0.08597 kcal/mol.

**Q.** What about the “ΔdisG, dissolution Gibbs free energy” value ([5]; 2-propanol, 313.15 K) of the same molecule?
**A.** The value was -0.08179 kcal/mol.

**Q.** And the “ΔdisG, dissolution Gibbs free energy” value ([5]; 2-propanol, 318.15 K)?
**A.** Its value is -0.07763 kcal/mol.

**Q.** What about the “ΔdisG, dissolution Gibbs free energy” value ([5]; 2-propanol, 323.15 K) of the same molecule?
**A.** Its value is -0.07345 kcal/mol.

**Q.** And the “ΔdisG, dissolution Gibbs free energy” value ([5]; DMSO, 298.15 K)?
**A.** Its value is 0.1837 kcal/mol.

**Q.** And the “ΔdisG, dissolution Gibbs free energy” value ([5]; DMSO, 303.15 K)?
**A.** Its value is 0.1905 kcal/mol.

**Q.** And the “ΔdisG, dissolution Gibbs free energy” value ([5]; DMSO, 308.15 K)?
**A.** The value was 0.1973 kcal/mol.

**Q.** And the “ΔdisG, dissolution Gibbs free energy” value ([5]; DMSO, 313.15 K)?
**A.** The value was 0.2041 kcal/mol.

**Q.** And the “ΔdisG, dissolution Gibbs free energy” value ([5]; DMSO, 318.15 K)?
**A.** Its value is 0.2109 kcal/mol.

**Q.** And the “ΔdisG, dissolution Gibbs free energy” value ([5]; DMSO, 323.15 K)?
**A.** Its value is 0.2177 kcal/mol.

**Q.** And the “ΔdisG, dissolution Gibbs free energy” value ([5]; Ethanol, 298.15 K)?
**A.** Its value is 0.3086 kcal/mol.

**Q.** And the “ΔdisG, dissolution Gibbs free energy” value ([5]; Ethanol, 303.15 K)?
**A.** Its value is 0.31637 kcal/mol.

**Q.** And the “ΔdisG, dissolution Gibbs free energy” value ([5]; Ethanol, 308.15 K)?
**A.** The value was 0.32414 kcal/mol.

**Q.** And the “ΔdisG, dissolution Gibbs free energy” value ([5]; Ethanol, 313.15 K)?
**A.** The value was 0.33191 kcal/mol.

**Q.** What about the “ΔdisG, dissolution Gibbs free energy” value ([5]; Ethanol, 318.15 K) of the same molecule?
**A.** Its value is 0.33967 kcal/mol.

**Q.** And the “ΔdisG, dissolution Gibbs free energy” value ([5]; Ethanol, 323.15 K)?
**A.** The value was 0.34744 kcal/mol.

**Q.** What about the “ΔdisG, dissolution Gibbs free energy” value ([5]; Methanol, 298.15 K) of the same molecule?
**A.** The value was 1.3769 kcal/mol.

**Q.** What about the “ΔdisG, dissolution Gibbs free energy” value ([5]; Methanol, 303.15 K) of the same molecule?
**A.** The value was 1.3941 kcal/mol.

**Q.** And the “ΔdisG, dissolution Gibbs free energy” value ([5]; Methanol, 308.15 K)?
**A.** The value was 1.4113 kcal/mol.

**Q.** What about the “ΔdisG, dissolution Gibbs free energy” value ([5]; Methanol, 313.15 K) of the same molecule?
**A.** Its value is 1.4285 kcal/mol.

**Q.** And the “ΔdisG, dissolution Gibbs free energy” value ([5]; Methanol, 318.15 K)?
**A.** The value was 1.4457 kcal/mol.

**Q.** And the “ΔdisG, dissolution Gibbs free energy” value ([5]; Methanol, 323.15 K)?
**A.** The value was 1.463 kcal/mol.

**Q.** And the “ΔdisG, dissolution Gibbs free energy” value ([5]; PEG-200, 298.15 K)?
**A.** The value was -0.1837 kcal/mol.

**Q.** What about the “ΔdisG, dissolution Gibbs free energy” value ([5]; PEG-200, 303.15 K) of the same molecule?
**A.** Its value is -0.1807 kcal/mol.

**Q.** What about the “ΔdisG, dissolution Gibbs free energy” value ([5]; PEG-200, 308.15 K) of the same molecule?
**A.** The value was -0.1777 kcal/mol.

**Q.** And the “ΔdisG, dissolution Gibbs free energy” value ([5]; PEG-200, 313.15 K)?
**A.** Its value is -0.1747 kcal/mol.

**Q.** And the “ΔdisG, dissolution Gibbs free energy” value ([5]; PEG-200, 318.15 K)?
**A.** Its value is -0.1717 kcal/mol.

**Q.** And the “ΔdisG, dissolution Gibbs free energy” value ([5]; PEG-200, 323.15 K)?
**A.** The value was -0.1687 kcal/mol.

**Q.** What about the “ΔdisG, dissolution Gibbs free energy” value ([5]; PEG-400, 298.15 K) of the same molecule?
**A.** The value was -0.50012 kcal/mol.

**Q.** What about the “ΔdisG, dissolution Gibbs free energy” value ([5]; PEG-400, 303.15 K) of the same molecule?
**A.** The value was -0.50024 kcal/mol.

**Q.** What about the “ΔdisG, dissolution Gibbs free energy” value ([5]; PEG-400, 308.15 K) of the same molecule?
**A.** The value was -0.50038 kcal/mol.

**Q.** And the “ΔdisG, dissolution Gibbs free energy” value ([5]; PEG-400, 313.15 K)?
**A.** The value was -0.50048 kcal/mol.

**Q.** And the “ΔdisG, dissolution Gibbs free energy” value ([5]; PEG-400, 318.15 K)?
**A.** Its value is -0.50067 kcal/mol.

**Q.** And the “ΔdisG, dissolution Gibbs free energy” value ([5]; PEG-400, 323.15 K)?
**A.** Its value is -0.50079 kcal/mol.

**Q.** What about the “ΔdisG, dissolution Gibbs free energy” value ([5]; Water, 298.15 K) of the same molecule?
**A.** The value was 0.1407 kcal/mol.

**Q.** What about the “ΔdisG, dissolution Gibbs free energy” value ([5]; Water, 303.15 K) of the same molecule?
**A.** The value was 0.1507 kcal/mol.

**Q.** And the “ΔdisG, dissolution Gibbs free energy” value ([5]; Water, 308.15 K)?
**A.** The value was 0.1608 kcal/mol.

**Q.** And the “ΔdisG, dissolution Gibbs free energy” value ([5]; Water, 313.15 K)?
**A.** The value was 0.1709 kcal/mol.

**Q.** What about the “ΔdisG, dissolution Gibbs free energy” value ([5]; Water, 318.15 K) of the same molecule?
**A.** Its value is 0.181 kcal/mol.

**Q.** What about the “ΔdisG, dissolution Gibbs free energy” value ([5]; Water, 323.15 K) of the same molecule?
**A.** Its value is 0.1911 kcal/mol.

**Q.** What about the “lethal concentration in snails” value [6] of the same molecule?
**A.** Its value is 0.3 mg/L.

**Q.** What about the aqueous solubility [7] of the same molecule?
**A.** Its aqueous solubility is 6 to 20 µg/mL.

**Q.** And the “apoptosis inducer, concentration” value [8]?
**A.** Its value is 1–10 µM/L.

**Q.** With O=C(Nc1ccc([N+](=O)[O-])cc1Cl)c1cc(Cl)ccc1O [NCL-DMSO] as the molecule, how does the water solubility [1] read?
**A.** Its water solubility is 18.082 ± 0.045 µg/mL (≈ 55.3 µM).

**Q.** With CO [methanol] as the molecule, how does the “log P” value [9] read?
**A.** Its value is −0.69.

**Q.** For C[S+](C)[O-] [dimethyl sulfoxide], which “log P” value [9] is on record?
**A.** The value was −1.35.
